Values belong to the compound of their own block, whether it stands above or below them. Active and inactive are the calls of the source. The calls are words filed in the database; no cut-off is given here.
How the values were obtained:
MM96L [1] = assay: Induction of histone H4 acetylation in human MM96L cells; type: functional, cell-based
Outline: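 MM96L melanoma cells were exposed for 8 h to 0.05, 0.5 or 5 µg/mL compound, with DMSO vehicle and untreated controls. Histones were extracted and resolved by TAU gel electrophoresis to separate non-, mono-, di-, tri- and tetra-acetylated histone H4.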

NFF [2] = assay: Antiproliferative activity against human NFF cells; type: functional, cell-based
Outline: (§1)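 Cells cultured in RPMI 1640 with 10% heat-inactivated FCS, 3 mM HEPES, 5% CO2, 37 °C; NFF are primary neonatal foreskin fibroblasts. Cells were seeded at 5 × 10^3/well and left to adhere overnight. They were exposed to compound for 24 h, then the medium was replaced and cells grown a further 72 h. Survival was read by SRB staining at 564 nm, giving IC50.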

MM96L [3] = assay: Antiproliferative activity against human MM96L cells; type: functional, cell-based; outline: as §1
[4] = Antiproliferative activity against human MM229 cells; type: functional, cell-based; outline: as §1
[5] = Antiproliferative activity against human MM329 cells; type: functional, cell-based; outline: as §1
[6] = Antiproliferative activity against human MM470 cells; type: functional, cell-based; outline: as §1
[7] = Antiproliferative activity against human MM604 cells; type: functional, cell-based; outline: as §1
[8] = Antiproliferative activity against human Mel RM cells; type: functional, cell-based; outline: as §1
[9] = Antiproliferative activity against human Mel FH cells; type: functional, cell-based; outline: as §1
SK-MEL-28 = assay: Antiproliferative activity against human SK-Mel-28 cells; type: functional, cell-based; outline: as §1
DO4 = assay: Antiproliferative activity against human DO4 cells; type: functional, cell-based; outline: as §1
[10] = Antiproliferative activity against human D14 cells; type: functional, cell-based; outline: as §1
[11] = Antiproliferative activity against human D11 cells; type: functional, cell-based; outline: as §1
[12] = Antiproliferative activity against human D17 cells; type: functional, cell-based; outline: as §1
[13] = Antiproliferative activity against human LSP M2 cells; type: functional, cell-based; outline: as §1
[14] = Antiproliferative activity against human AF6 cells; type: functional, cell-based; outline: as §1
[15] = Antiproliferative activity against human AO7 RM cells; type: functional, cell-based; outline: as §1
A2058 = assay: Antiproliferative activity against human A2058 cells; type: functional, cell-based; outline: as §1
HeLa = assay: Antiproliferative activity against human HeLa cells; type: functional, cell-based; outline: as §1
NFF [16] = assay: Selectivity index, IC50 for MM229 over IC50 for NFF cells; type: functional, Homo sapiens
Outline: (§2)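 Selectivity index: IC50 for normal neonatal foreskin fibroblasts (NFF) relative to IC50 for each cancer line, both from the same survival assay. Cells grown in RPMI 1640 with 10% heat-inactivated FCS at 37 °C and 5% CO2, plated at 5 × 10^3 cells/well and left to adhere overnight. Compound exposure 24 h, then removed and cells regrown 72 h in fresh medium. Fixed with methylated spirits, stained with sulforhodamine B, read at 564 nm.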

NFF [17] = assay: Selectivity index, IC50 for MM329 over IC50 for NFF cells; type: functional, Homo sapiens; outline: as §2
NFF [18] = assay: Selectivity index, IC50 for MM470 over IC50 for NFF cells; type: functional, Homo sapiens; outline: as §2
NFF [19] = assay: Selectivity index, IC50 for MM604 over IC50 for NFF cells; type: functional, Homo sapiens; outline: as §2
NFF [20] = assay: Selectivity index, IC50 for Mel RM over IC50 for NFF cells; type: functional, Homo sapiens; outline: as §2
NFF [21] = assay: Selectivity index, IC50 for Mel FH over IC50 for NFF cells; type: functional, Homo sapiens; outline: as §2
NFF [22] = assay: Selectivity index, IC50 for DO4 over IC50 for NFF cells; type: functional, Homo sapiens
NFF [23] = assay: Selectivity index, IC50 for D14 over IC50 for NFF cells; type: functional, Homo sapiens
NFF [24] = assay: Selectivity index, IC50 for D11 over IC50 for NFF cells; type: functional, Homo sapiens
NFF [25] = assay: Selectivity index, IC50 for D17 over IC50 for NFF cells; type: functional, Homo sapiens
NFF [26] = assay: Selectivity index, IC50 for LSP M2 over IC50 for NFF cells; type: functional, Homo sapiens; outline: as §2
NFF [27] = assay: Selectivity index, IC50 for AF6 over IC50 for NFF cells; type: functional, Homo sapiens
NFF [28] = assay: Selectivity index, IC50 for AO7 RM over IC50 for NFF cells; type: functional, Homo sapiens
NFF [29] = assay: Selectivity index, IC50 for A2058 over IC50 for NFF cells; type: functional, Homo sapiens
NFF [30] = assay: Selectivity index, IC50 for HeLa over IC50 for NFF cells; type: functional, Homo sapiens
A549 [31] = assay: Antiproliferative activity against human A549 cells; type: functional, cell-based; outline: as §1
DU-145 = assay: Antiproliferative activity against human DU145 cells; type: functional, cell-based; outline: as §1
HOP-62 = assay: Antiproliferative activity against human HOP62 cells; type: functional, cell-based; outline: as §1
HT-29 = assay: Antiproliferative activity against human HT29 cells; type: functional, cell-based; outline: as §1
MCF7 = assay: Antiproliferative activity against human MCF7 cells; type: functional, cell-based; outline: as §1
SK-MEL-5 = assay: Antiproliferative activity against human SK-Mel-5 cells; type: functional, cell-based; outline: as §1
[32] = Antiproliferative activity against human H520 cells; type: functional, cell-based; details: NCI-H520; outline: as §1
T47D = assay: Antiproliferative activity against human T-47D cells; type: functional, cell-based; outline: as §1
C180-13S = assay: Antiproliferative activity against human C180-13S cells; type: functional, cell-based; outline: as §1
[33] = Antiproliferative activity against human JAM cells; type: functional, cell-based; outline: as §1
PC-3 = assay: Antiproliferative activity against human PC3 cells; type: functional, cell-based; outline: as §1
COLO 205 = assay: Antiproliferative activity against human Colo205 cells; type: functional, cell-based; outline: as §1
MM96L [34] = assay: Effect on cell morphology in human MM96L cells at 3 ug/mL after 24 hrs; type: functional, cell-based
A549 [35] = assay: Induction of p21 expression in human A549 cells after 24 hrs; type: functional, cell-based
Outline: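 A549 cells were treated 24 h with 0.05, 0.5 or 5 µg/mL compound or vehicle. Lysates were made by sonication in 1% SDS/20% glycerol/10 mM Tris pH 7.4 buffer, and protein was quantified by BCA. Then 30 µg was run on 15% SDS-PAGE and immunoblotted for p21WAF1/Cip1 (1:1000), with GAPD (1:10 000) as reference, using chemiluminescence detection.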

A549 (Homo sapiens) = assay: Induction of p21 expression in human A549 cells

Compound: CN(C)c1ccc(C(=O)NC(CCCCCC(=O)NO)C(=O)NCc2ccccc2)cc1 (centres undefined)
Activity (MM96L [1]): Dose-dependent effect
IC50 (NFF [2]): 870 nM
IC50 (MM96L [3]): 130 nM
IC50 [4]: 600 nM
IC50 [5]: 60 nM
IC50 [6]: 90 nM
IC50 [7]: 10 nM
IC50 [8]: 950 nM
IC50 [9]: 80 nM
IC50 (SK-MEL-28): 60 nM
IC50 (DO4): 120 nM
IC50 [10]: 260 nM
IC50 [11]: 300 nM
IC50 [12]: 60 nM
IC50 [13]: 450 nM
IC50 [14]: 300 nM
IC50 [15]: 180 nM
IC50 (A2058): 100 nM
IC50 (HeLa): 90 nM
Ratio IC50 (NFF [16]): 1.5
Ratio IC50 (NFF [17]): 14.5
Ratio IC50 (NFF [18]): 9.7
Ratio IC50 (NFF [19]): 87
Ratio IC50 (NFF [20]): 0.9
Ratio IC50 (NFF [21]): 10.9
Ratio IC50 (NFF [22]): 7.3
Ratio IC50 (NFF [23]): 3.3
Ratio IC50 (NFF [24]): 2.9
Ratio IC50 (NFF [25]): 14.5
Ratio IC50 (NFF [26]): 1.9
Ratio IC50 (NFF [27]): 2.9
Ratio IC50 (NFF [28]): 4.8
Ratio IC50 (NFF [29]): 8.7
Ratio IC50 (NFF [30]): 9.7

Compound: CN(C)c1ccc(C(=O)N[C@@H](CCCCCC(=O)NO)C(=O)NCc2ccccc2)cc1
Activity (MM96L [34]): Active
IC50 (NFF [2]): 12000 nM
IC50 (MM96L [3]): 1600 nM

Compound: CC(C)COC(=O)N[C@@H](CCCCCC(=O)NO)C(=O)Nc1cccc2cccnc12
IC50 (NFF [2]): 81 nM
IC50 (MM96L [3]): 23 nM
IC50 (SK-MEL-28): 170 nM
IC50 (A549 [31]): 291 nM
IC50 (DU-145): 130 nM
IC50 (HOP-62): 267 nM
IC50 (HT-29): 360 nM
IC50 (MCF7): 138 nM
IC50 (SK-MEL-5): 100 nM
IC50 [32]: 129 nM
IC50 (T47D): 198 nM
IC50 (C180-13S): 149 nM
IC50 [33]: 221 nM
IC50 (PC-3): 651 nM
IC50 (COLO 205): 395 nM

Now from value to compound, other results behind:

IC50 (SK-MEL-28): 37 nM
IC50 (A549 [31]): 73 nM
IC50 (DU-145): 30 nM
IC50 (HT-29): 99 nM
IC50 (MCF7): 17 nM
IC50 (SK-MEL-5): 29 nM
IC50 (T47D): 20 nM
IC50 (PC-3): 109 nM
IC50 (COLO 205): 141 nM
Compound: O=C(/C=C/c1ccccc1)N[C@@H](CCCCCC(=O)NO)C(=O)Nc1cccc2cccnc12
IC50 (NFF [2]): 1240 nM
IC50 (MM96L [3]): 21 nM
IC50 (HOP-62): 65 nM
IC50 [32]: 27 nM
IC50 (C180-13S): 28 nM
IC50 [33]: 49 nM

IC50 (SK-MEL-28): 33 nM
IC50 (A549 [31]): 69 nM
IC50 (DU-145): 22 nM
IC50 (HT-29): 79 nM
IC50 (MCF7): 19 nM
IC50 (SK-MEL-5): 18 nM
IC50 (T47D): 19 nM
IC50 (PC-3): 148 nM
IC50 (COLO 205): 102 nM
Compound: O=C(CCCCC[C@H](NC(=O)c1cc2ccccc2[nH]1)C(=O)Nc1cccc2cccnc12)NO
Activity (A549 [35]): Active
IC50 (NFF [2]): 337 nM
IC50 (MM96L [3]): 21 nM
IC50 (HOP-62): 63 nM
IC50 [32]: 26 nM
IC50 (C180-13S): 20 nM
IC50 [33]: 48 nM
Activity (A549 (Homo sapiens)): Active
